Screening results deposited in PubChem by The Scripps Research Institute Molecular Screening Center.
Sampled rows, rich in hits. Any-hit rate of the full collection: about 1.9%.
PLC-gamma1 inh: PLC-gamma1 (human) inhibition, primary screen; purified PLC-gamma1, fluorogenic substrate, fluorescence; P19174; inhibition, % at 12.2 µM; hit rate 0.84% among 370,000; AID 720700
Target sequence (P19174 whole entry, looked up): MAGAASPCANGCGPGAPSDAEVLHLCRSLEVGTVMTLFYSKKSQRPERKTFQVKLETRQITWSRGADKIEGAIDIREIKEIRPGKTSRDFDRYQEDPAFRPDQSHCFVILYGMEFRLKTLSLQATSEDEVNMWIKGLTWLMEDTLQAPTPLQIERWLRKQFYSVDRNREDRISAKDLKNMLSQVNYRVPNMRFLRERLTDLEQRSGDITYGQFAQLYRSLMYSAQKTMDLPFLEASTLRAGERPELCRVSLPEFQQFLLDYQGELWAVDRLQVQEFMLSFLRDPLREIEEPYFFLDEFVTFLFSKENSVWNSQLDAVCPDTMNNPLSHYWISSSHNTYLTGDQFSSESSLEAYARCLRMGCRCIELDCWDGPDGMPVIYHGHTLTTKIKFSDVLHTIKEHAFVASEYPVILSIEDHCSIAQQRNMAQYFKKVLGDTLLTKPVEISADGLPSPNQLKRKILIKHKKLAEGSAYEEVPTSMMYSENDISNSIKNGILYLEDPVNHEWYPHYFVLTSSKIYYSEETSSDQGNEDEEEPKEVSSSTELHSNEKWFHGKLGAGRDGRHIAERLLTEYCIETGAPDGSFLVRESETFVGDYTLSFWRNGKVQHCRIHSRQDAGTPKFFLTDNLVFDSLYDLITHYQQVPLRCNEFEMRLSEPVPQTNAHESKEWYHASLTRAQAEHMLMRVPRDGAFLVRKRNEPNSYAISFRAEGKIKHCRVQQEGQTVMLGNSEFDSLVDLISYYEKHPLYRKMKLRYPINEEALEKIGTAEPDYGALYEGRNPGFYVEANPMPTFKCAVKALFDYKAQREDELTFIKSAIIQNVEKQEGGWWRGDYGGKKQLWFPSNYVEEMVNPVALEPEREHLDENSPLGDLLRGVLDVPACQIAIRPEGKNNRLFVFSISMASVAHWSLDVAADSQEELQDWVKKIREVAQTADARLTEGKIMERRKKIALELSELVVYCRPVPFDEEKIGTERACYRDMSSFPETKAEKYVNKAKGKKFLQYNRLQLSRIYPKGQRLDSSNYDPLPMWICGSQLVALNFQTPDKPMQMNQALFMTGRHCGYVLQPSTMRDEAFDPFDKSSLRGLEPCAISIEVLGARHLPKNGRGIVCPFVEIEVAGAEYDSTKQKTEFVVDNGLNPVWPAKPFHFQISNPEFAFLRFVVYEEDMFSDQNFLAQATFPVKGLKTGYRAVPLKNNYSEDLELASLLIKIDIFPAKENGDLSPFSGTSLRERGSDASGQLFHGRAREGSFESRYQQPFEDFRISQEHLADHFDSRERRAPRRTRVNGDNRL
ASAP1 inh: blocks human ASAP1-stimulated Arf1 GTP hydrolysis | hit rate 0.19% among 360,000 | AID 624377 | inhibition, % at 16.5 µM | GDP FP detection; in the data active = inhibition above about 25%
PLCb3 inh: inhibitors of human phospholipase C beta3. Q01970. Purified PLC-beta3, fluorogenic substrate, fluorescence. inhibition, % at 12.2 µM. hit rate 0.18% among 370,000. AID 720704; in the data active = inhibition above about 11%
sPLA2-III inh: Blocks human group III sPLA2 activity; QFRET BODIPY PC-A2 liposome hydrolysis, fluorescence; inhibition, % at 12.2 µM; hit rate 0.56% among 370,000;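 active = inhibition above mean plus 3 SD of compounds lying within the high and low control bounds, cut at about 19% in these data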
ARFGAP1 inhibitor: rat ARFGAP1 inhibition | Arfgap1-stimulated ARF1 GTP hydrolysis, GDP FP detection | inhibition, % at 16.5 µM | hit rate 0.26% among 360,000;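 active = inhibition above a per-plate limit, mean inhibition of low control wells plus 3 SD, cut at about 25% in these data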
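system = rat Arfgap1 catalytic domain, aa 1-136 | technique = FP, GDP Alexa 633 tracer displaced from anti-GDP antibody, 620/688 nm | compound = one concentration, 16.5 µM, DMSO 1.26% | medium = HEPES-based buffer, pH 7.5 | timing = compound-enzyme preincubation 20 min, reaction 120 min, detection 60 min, 25 °C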
PLCg1 ctr: PLC-gamma1 inhibition, counter-screen for PLC-beta3 hits. hit rate 3.1% among 3,300. purified PLC-gamma1, fluorogenic substrate, fluorescence. shares compounds with PLC-gamma1 inh. inhibition, % at 12.3 µM
PLCbeta3 conf: confirmation of human PLC-beta3 inhibitors; hit rate 1% among 3,300; shares compounds with PLC-gamma1 inh; purified PLC-beta3, fluorogenic substrate fluorescence; inhibition, % at 12.3 µM; AID 743261; in the data active = inhibition above about 11%
Numbers stand for hits. Rule as the data show it, unless noted: active = inhibition above about 9.5%; inactive = the rest.

What do the screens show for `O=C(CN(Cc1ccc(F)cc1)S(=O)(=O)c1ccc(S(=O)(=O)N2CCOCC2)cc1)Nc1ccccc1`?
PLC-gamma1 inh: inactive; ASAP1 inh: inactive; PLCb3 inh: 11.1; sPLA2-III inh: inactive; ARFGAP1 inhibitor: inactive; PLCg1 ctr: inactive; PLCbeta3 conf: inactive

How did COC(=O)[C@]12C[C@H](CC(=O)NCc3ccc(C)o3)C(=O)N(Cc3ccccc3)C1=C[C@H](C(C)(C)C)O[C@@H]2C do in these assays?
PLC-gamma1 inh: 10; ASAP1 inh: inactive; PLCb3 inh: inactive; sPLA2-III inh: inactive; ARFGAP1 inhibitor: inactive; PLCg1 ctr: inactive; PLCbeta3 conf: inactive

How did CN(C)c1nc(SCCOC(=O)COc2ccc(Cl)cc2Cl)nc(N(C)C)n1 do in these assays?
PLC-gamma1 inh: 9.9; ASAP1 inh: inactive; PLCb3 inh: inactive; sPLA2-III inh: inactive; ARFGAP1 inhibitor: inactive; PLCg1 ctr: inactive; PLCbeta3 conf: inactive

What do the screens show for `COc1cc(OC)cc(C(=O)NCC(=O)OCC(=O)N2c3ccccc3NC(=O)C2(C)C)c1`?
PLC-gamma1 inh: 11; ASAP1 inh: inactive; PLCb3 inh: inactive; sPLA2-III inh: inactive; ARFGAP1 inhibitor: inactive; PLCg1 ctr: inactive; PLCbeta3 conf: inactive

What do the screens show for `COc1ccc(/C=C(\C)C(=O)c2c(C)cc(C)[nH]c2=O)cc1`?
PLC-gamma1 inh: inactive; ASAP1 inh: inactive; PLCb3 inh: inactive; sPLA2-III inh: inactive; ARFGAP1 inhibitor: inactive

Results for c1ccc(CNC2CCC23CCC(c2ccccc2)CC3)cc1 (stereo not given) ?
PLC-gamma1 inh: inactive; PLCb3 inh: inactive; sPLA2-III inh: inactive

How did Cc1c[nH]c2cccc(-c3ccc4c(c3)OCO4)c12 do in these assays?
PLC-gamma1 inh: inactive; PLCb3 inh: inactive; sPLA2-III inh: inactive

Results for COc1cc2c(=O)[nH]c3cc([N+](=O)[O-])ccc3c2cc1[N+](=O)[O-] ?
PLC-gamma1 inh: inactive; ASAP1 inh: inactive; PLCb3 inh: inactive; sPLA2-III inh: inactive; ARFGAP1 inhibitor: inactive

What do the screens show for `O=C(N=Nc1c(O)[nH]c2ccccc12)Nc1ccccc1`?
PLC-gamma1 inh: inactive; ASAP1 inh: inactive; PLCb3 inh: inactive; sPLA2-III inh: inactive; ARFGAP1 inhibitor: inactive

What do the screens show for `C=CCNC(=O)N1CCCC(C(=O)c2cccc(OC(C)C)c2)C1` (stereo not given)?
PLC-gamma1 inh: 10.7; ASAP1 inh: inactive; PLCb3 inh: inactive; sPLA2-III inh: inactive; ARFGAP1 inhibitor: inactive; PLCg1 ctr: inactive; PLCbeta3 conf: inactive

How did COC(=O)C1CN(CCc2ccccc2)CCS(=O)(=O)N1Cc1ccc(C)cc1 (stereo not given) do in these assays?
PLC-gamma1 inh: inactive; PLCb3 inh: inactive; sPLA2-III inh: inactive

What do the screens show for `Cc1nn(C)c(Oc2ccccc2)c1CCNC(=O)C(C)(C)C`?
PLC-gamma1 inh: 11.1; ASAP1 inh: inactive; PLCb3 inh: inactive; sPLA2-III inh: inactive; ARFGAP1 inhibitor: inactive; PLCg1 ctr: inactive; PLCbeta3 conf: inactive

What do the screens show for `Cc1cc(Nc2cccc([N+](=O)[O-])c2)c2ccccc2n1`?
PLC-gamma1 inh: inactive; ASAP1 inh: inactive; PLCb3 inh: inactive; sPLA2-III inh: inactive; ARFGAP1 inhibitor: inactive

Results for CN(C)c1ncnc2[nH]ncc12 ?
PLC-gamma1 inh: 13.1; ASAP1 inh: inactive; PLCb3 inh: inactive; sPLA2-III inh: inactive; ARFGAP1 inhibitor: inactive; PLCg1 ctr: inactive; PLCbeta3 conf: inactive

What do the screens show for `COc1cc(OC)nc(Nc2nc(C(N)CCc3ccccc3)cs2)n1` (stereo not given)?
PLC-gamma1 inh: 10.5; ASAP1 inh: inactive; PLCb3 inh: inactive; sPLA2-III inh: inactive; ARFGAP1 inhibitor: inactive; PLCg1 ctr: inactive; PLCbeta3 conf: inactive

What do the screens show for `CC1(C)N([O-])C(c2ccccc2)=C[N+](=O)C1(C)C`?
PLC-gamma1 inh: 10.5; ASAP1 inh: inactive; PLCb3 inh: inactive; sPLA2-III inh: inactive; ARFGAP1 inhibitor: inactive; PLCg1 ctr: inactive; PLCbeta3 conf: inactive

What do the screens show for `CCN(CC)C(=O)C(=O)c1ccn(-c2c(C)csc2C(=O)OC)c1`?
PLC-gamma1 inh: inactive; ASAP1 inh: inactive; PLCb3 inh: inactive; sPLA2-III inh: inactive; ARFGAP1 inhibitor: inactive

What do the screens show for `CCCCNC(=O)C[C@H]1C[C@@]2(C(=O)OC)C(=C[C@H](COCc3ccccc3)O[C@@H]2C)N(Cc2ccco2)C1=O`?
PLC-gamma1 inh: inactive; PLCb3 inh: inactive; sPLA2-III inh: inactive

Results for O=C(Nc1nc(-c2ccncc2)cs1)c1ccc(S(=O)(=O)N2CCOCC2)cc1 ?
PLC-gamma1 inh: 13.3; ASAP1 inh: inactive; PLCb3 inh: inactive; sPLA2-III inh: inactive; ARFGAP1 inhibitor: inactive; PLCg1 ctr: inactive; PLCbeta3 conf: inactive

How did Cc1ccc(S(=O)(=O)N(CC(=O)N/N=C/c2cccc(C)c2)c2cccc3cccnc23)cc1 do in these assays?
PLC-gamma1 inh: 11.0; ASAP1 inh: inactive; PLCb3 inh: inactive; sPLA2-III inh: inactive; ARFGAP1 inhibitor: inactive; PLCg1 ctr: inactive; PLCbeta3 conf: inactive

How did S=C(Nc1ccccc1)OC1CCC12CCC(c1ccccc1)CC2 (stereo not given) do in these assays?
PLC-gamma1 inh: inactive; PLCb3 inh: inactive; sPLA2-III inh: inactive

How did O=C(C=Cc1ccc(O)c(O)c1)NCC(=O)NC(Cc1ccccc1)C(=O)O (stereo not given) do in these assays?
PLC-gamma1 inh: inactive; ASAP1 inh: inactive; PLCb3 inh: inactive; sPLA2-III inh: inactive; ARFGAP1 inhibitor: inactive

How did CCN1CCCC1CNC(=O)CCc1nc(-c2ccc(C)cc2)no1 (stereo not given) do in these assays?
PLC-gamma1 inh: 10.5; ASAP1 inh: inactive; PLCb3 inh: inactive; sPLA2-III inh: inactive; ARFGAP1 inhibitor: inactive; PLCg1 ctr: inactive; PLCbeta3 conf: inactive

Results for COc1ccc(-n2c(N)c(Br)c(=O)[nH]c2=O)cc1 ?
PLC-gamma1 inh: 11; ASAP1 inh: inactive; PLCb3 inh: inactive; sPLA2-III inh: inactive; ARFGAP1 inhibitor: inactive; PLCg1 ctr: inactive; PLCbeta3 conf: inactive

How did O=C(COC(=O)/C=C/c1cccc(Cl)c1)NCCC1=CCCCC1 do in these assays?
PLC-gamma1 inh: inactive; ASAP1 inh: inactive; PLCb3 inh: inactive; sPLA2-III inh: inactive; ARFGAP1 inhibitor: inactive

What do the screens show for `CCc1ccc(C(=O)NNc2cc(Cl)ccc2Cl)cc1`?
PLC-gamma1 inh: 10.0; ASAP1 inh: inactive; PLCb3 inh: inactive; sPLA2-III inh: inactive; ARFGAP1 inhibitor: inactive; PLCg1 ctr: inactive; PLCbeta3 conf: inactive

Results for CCc1ccc(C(=O)NNc2ccccc2F)cc1 ?
PLC-gamma1 inh: inactive; ASAP1 inh: inactive; PLCb3 inh: inactive; sPLA2-III inh: inactive; ARFGAP1 inhibitor: inactive

What do the screens show for `COc1ccc2[nH]c3c(c2c1)CCN[C@]31C(=O)N(Cc2cn(Cc3ccccc3)nn2)c2ccc(F)cc21`?
PLC-gamma1 inh: inactive; PLCb3 inh: inactive; sPLA2-III inh: inactive
